Test results: ChEMBL document CHEMBL4689842, “EUbOPEN Chemogenomics Library wave 1” (2021)
Several values for one entry are separate records, joined by “and”; a condition that tells them apart may be missing. Identical values can stand only once.

Key:
Format in all cases: toxicity, cell-based
HEK-293T [1] = experiment: Multiplex assay against HEK293T; settings: human;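 for Population Tubulin-Different-Phenotype (%): share of the cells with healthy nuclei that show this phenotype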
Procedure, shortened: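 Live cells were stained at seeding with Hoechst33342, BioTracker Green Microtubule Cytoskeleton Dye, MitoTracker Red and Annexin V Alexa Fluor 680, then imaged on a CQ1 microscope at 37°C and 5% CO2 after compound addition. CellPathfinder machine-learning gating split cells into Hoechst high-intensity objects or normal cells. Normal cells were split into healthy, pyknosed or fragmented nuclei, and pyknosed cells into mitotic or apoptotic. Tubulin, mitochondrial-mass and membrane-permeability phenotypes are per cents of healthy-nucleus cells.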

HEK-293T [2] = experiment: Incucyte cell viability with HEK293T; settings: human, 10 µM, compound concentration 10 uM; note: filed as whole numbers so only -1 and 0 and 1 occur
Fibroblast = experiment: Incucyte cell viability with human fibroblast; settings: 10 µM, compound concentration 10 uM; note: filed as whole numbers so only -1 and 0 and 1 occur
[3] = 12 h, 1 µM, compound concentration 1 uM, replicate 1
[4] = 12 h, 1 µM, compound concentration 1 uM, replicate 2
[5] = 12 h, 10 µM, compound concentration 10 uM, replicate 1
[6] = 12 h, 10 µM, compound concentration 10 uM, replicate 2
[7] = 24 h, 1 µM, compound concentration 1 uM, replicate 1
[8] = 24 h, 1 µM, compound concentration 1 uM, replicate 2
[9] = 24 h, 10 µM, compound concentration 10 uM, replicate 1
[10] = 24 h, 10 µM, compound concentration 10 uM, replicate 2
[11] = 48 h, 10 µM, compound concentration 10 uM, replicate 1
[12] = 48 h, 10 µM, compound concentration 10 uM, replicate 2
[13] = 6 h, replicate number 1, timepoint 6 hours
[14] = 12 h, replicate number 1, timepoint 12 hours
[15] = 18 h, replicate number 1, timepoint 18 hours
[16] = 24 h, replicate number 1, timepoint 24 hours

## COc1cc(N2CCC(N(C)C)CC2)ccc1Nc1ncc(Cl)c(Nc2ccccc2P(C)(C)=O)n1
HEK-293T [1]; [3]
  Population Apoptotic (%): 16%
  Population Fragmented Nuclei (%): 19%
  Population Healthy Nuclei (%): 61%
  Population Hoechst High Intensity Objects (%): 14%
  Population Membrane Permeable-Phenotype (%): 1%
  Population Mitochondria Different-Phenotype (%): 9%
  Population Mitotic Cells (%): 83%
  Population Normal (%): 85%
  Population Pyknosed Nuclei (%): 18%
  Population Tubulin-Different-Phenotype (%): 7%
  Total Cell Count: 684
HEK-293T [1]; [4]
  Population Apoptotic (%): 14%
  Population Fragmented Nuclei (%): 8%
  Population Healthy Nuclei (%): 84%
  Population Hoechst High Intensity Objects (%): 5%
  Population Mitochondria Different-Phenotype (%): 19%
  Population Mitotic Cells (%): 85%
  Population Normal (%): 94%
  Population Pyknosed Nuclei (%): 6%
  Population Tubulin-Different-Phenotype (%): 21%
  Total Cell Count: 1309
HEK-293T [1]; [5]
  Population Fragmented Nuclei (%): 10% and 13%
  Population Healthy Nuclei (%): 23% and 51%
  Population Hoechst High Intensity Objects (%): 21% and 20%
  Population Membrane Permeable-Phenotype (%): 0% and 6%
  Population Mitotic Cells (%): 29% and 78%
  Population Normal (%): 78% and 79%
  Population Pyknosed Nuclei (%): 66% and 35%
  Population Tubulin-Different-Phenotype (%): 97% and 54%
  Total Cell Count: 211 and 606
HEK-293T [1]; [6]
  Population Fragmented Nuclei (%): 3%
  Population Hoechst High Intensity Objects (%): 12% and 9%
  Population Membrane Permeable-Phenotype (%): 3%
  Population Mitochondria Different-Phenotype (%): 86% and 54%
  Population Mitotic Cells (%): 41% and 87%
  Population Normal (%): 87% and 90%
  Population Tubulin-Different-Phenotype (%): 100% and 85%
HEK-293T [1]; [7]
  Population Apoptotic (%): 14%
  Population Fragmented Nuclei (%): 17%
  Population Healthy Nuclei (%): 69%
  Population Hoechst High Intensity Objects (%): 9%
  Population Membrane Permeable-Phenotype (%): 5%
  Population Mitochondria Different-Phenotype (%): 8%
  Population Mitotic Cells (%): 85%
  Population Normal (%): 90%
  Population Pyknosed Nuclei (%): 12%
  Population Tubulin-Different-Phenotype (%): 14%
  Total Cell Count: 667
HEK-293T [1]; [8]
  Population Apoptotic (%): 12%
  Population Fragmented Nuclei (%): 20%
  Population Healthy Nuclei (%): 77%
  Population Hoechst High Intensity Objects (%): 4%
  Population Membrane Permeable-Phenotype (%): 3%
  Population Mitochondria Different-Phenotype (%): 4%
  Population Mitotic Cells (%): 87%
  Population Normal (%): 95%
  Population Pyknosed Nuclei (%): 2%
  Population Tubulin-Different-Phenotype (%): 19%
  Total Cell Count: 2108
HEK-293T [1]; [9]
  Population Apoptotic (%): 74% and 37%
  Population Fragmented Nuclei (%): 12% and 14%
  Population Healthy Nuclei (%): 31% and 55%
  Population Hoechst High Intensity Objects (%): 24% and 22%
  Population Membrane Permeable-Phenotype (%): 1% and 7%
  Population Mitochondria Different-Phenotype (%): 98% and 51%
  Population Mitotic Cells (%): 25% and 62%
  Population Normal (%): 75% and 77%
  Population Pyknosed Nuclei (%): 55% and 30%
  Population Tubulin-Different-Phenotype (%): 98% and 73%
  Total Cell Count: 229 and 561
HEK-293T [1]; [10]
  Population Fragmented Nuclei (%): 7% and 5%
  Population Hoechst High Intensity Objects (%): 19% and 9%
  Population Membrane Permeable-Phenotype (%): 0% and 10%
  Population Mitochondria Different-Phenotype (%): 95% and 60%
  Population Normal (%): 80% and 90%
  Population Tubulin-Different-Phenotype (%): 95% and 93%
HEK-293T [1]; [11]
  Population Apoptotic (%): 77%
  Population Fragmented Nuclei (%): 18%
  Population Healthy Nuclei (%): 34%
  Population Hoechst High Intensity Objects (%): 23%
  Population Membrane Permeable-Phenotype (%): 0%
  Population Mitochondria Different-Phenotype (%): 100%
  Population Mitotic Cells (%): 22%
  Population Normal (%): 76%
  Population Pyknosed Nuclei (%): 47%
  Population Tubulin-Different-Phenotype (%): 100%
  Total Cell Count: 239
HEK-293T [1]; [12]
  Population Apoptotic (%): 91%
  Population Fragmented Nuclei (%): 8%
  Population Healthy Nuclei (%): 17%
  Population Hoechst High Intensity Objects (%): 17%
  Population Mitochondria Different-Phenotype (%): 90%
  Population Mitotic Cells (%): 8%
  Population Normal (%): 82%
  Population Pyknosed Nuclei (%): 74%
  Population Tubulin-Different-Phenotype (%): 85%
  Total Cell Count: 147
HEK-293T [2]; [13]
  Growth Rate: 0
HEK-293T [2]; [14]
  Growth Rate: 0
HEK-293T [2]; [15]
  Growth Rate: 0
HEK-293T [2]; [16]
  Growth Rate: 0
Fibroblast; 0 h, replicate number 2, timepoint 0 hours
  Growth Rate: 0
Fibroblast; [13]
  Growth Rate: 1
Fibroblast; [14]
  Growth Rate: 0
Fibroblast; 12 h, replicate number 2, timepoint 12 hours
  Growth Rate: 1
Fibroblast; [15]
  Growth Rate: 0
Fibroblast; 18 h, replicate number 2, timepoint 18 hours
  Growth Rate: 1
Fibroblast; [16]
  Growth Rate: 0
